According to ChEMBL document CHEMBL3232885, “Synthesis, characterization and pharmacological screening of some novel 5-imidazopyrazole incorporated polyhydroquinoline derivatives” (Eur J Med Chem, 2014):
In brackets after ≈: the same amount, converted by molar mass.

Experiments:
[1] = test system: Mycobacterium tuberculosis; experiment: Antitubercular activity against Mycobacterium tuberculosis H37Rv assessed as inhibition of colony formation at 100 ug/mL after 2 to 4 weeks by Lowensteine-Jensen method relative to control; format: functional
Candida albicans = experiment: Antifungal activity against Candida albicans MTCC 227 assessed as growth inhibition after 24 to 48 hrs by broth microdilution method; format: functional
Outline: (§1)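 Fungal nutrition used Sabouraud Dextrose broth with inoculum at 10⁸ CFU mL⁻¹ by turbidity. Serial compound dilutions were made in 2% DMSO in water. Growth was noted on subculture after 24 and 48 h. MIC was taken as the highest dilution preventing visible turbidity after spot subculture.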

Clostridium tetani = experiment: Antibacterial activity against Clostridium tetani MTCC 449 assessed as growth inhibition after 24 to 48 hrs by broth microdilution method; format: functional
[2] = test system: Mycobacterium tuberculosis; experiment: Antitubercular activity against Mycobacterium tuberculosis H37Rv assessed as inhibition of colony formation at 250 ug/mL after 2 to 4 weeks by Lowensteine-Jensen method relative to control; format: functional
Escherichia coli = experiment: Antibacterial activity against Escherichia coli MTCC 443 assessed as growth inhibition after 24 to 48 hrs by broth microdilution method; format: functional
Outline: (§2)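 Bacteria were grown in Mueller-Hinton broth with inoculum adjusted to 10⁸ CFU mL⁻¹ by turbidity. Compounds were serially diluted in 2% aqueous DMSO and incubated at 37 °C overnight. Growth was checked by subculture at 24 and 48 h. MIC was taken as the highest dilution with no turbidity after spot subculture.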

Plasmodium falciparum = experiment: Antimalarial activity against chloroquine/quinine sensitive Plasmodium falciparum assessed as parasite growth inhibition after 48 hrs; format: functional, organism-based
Bacillus subtilis = experiment: Antibacterial activity against Bacillus subtilis MTCC 441 assessed as growth inhibition after 24 to 48 hrs by broth microdilution method; format: functional; outline: as §2
Aspergillus fumigatus = experiment: Antifungal activity against Aspergillus fumigatus MTCC 3008 assessed as growth inhibition after 24 to 48 hrs by broth microdilution method; format: functional; outline: as §1
Streptococcus pneumoniae = experiment: Antibacterial activity against Streptococcus pneumoniae MTCC 1936 assessed as growth inhibition after 24 to 48 hrs by broth microdilution method; format: functional; outline: as §2
Salmonella typhi = experiment: Antibacterial activity against Salmonella typhi MTCC 98 assessed as growth inhibition after 24 to 48 hrs by broth microdilution method; format: functional, Salmonella enterica subsp. enterica serovar Typhi; conditions: Salmonella enterica
Vibrio cholerae = experiment: Antibacterial activity against Vibrio cholerae MTCC 3906 assessed as growth inhibition after 24 to 48 hrs by broth microdilution method; format: functional

| SMILES | inhibition at 100 µg/mL [1] [%] | MIC (Candida albicans) [mg/L] | MIC (Clostridium tetani) [mg/L] | inhibition at 250 µg/mL [2] [%] | MIC (Escherichia coli) [mg/L] | IC50 (Plasmodium falciparum) [mg/L] | MIC (Bacillus subtilis) [mg/L] | MIC (Aspergillus fumigatus) [mg/L] | MIC (Streptococcus pneumoniae) [mg/L] | MIC (Salmonella typhi) [mg/L] | MIC (Vibrio cholerae) [mg/L] |
| --- | --- | --- | --- | --- | --- | --- | --- | --- | --- | --- | --- |
| Cc1ccc(N2C(N)=C(C#N)C(c3c(C)nn(-c4ccccc4)c3-n3ccnc3)C3=C2CC(C)(C)CC3=O)cc1 (configuration not stated) | 80 | 1000 (≈ 1890 µM) | 100 (≈ 189 µM) | 90 | 200 (≈ 378 µM) | 1.07 (≈ 2.03 µM) | 100 (≈ 189 µM) | 1000 (≈ 1890 µM) | 125 (≈ 236 µM) | 62.5 (≈ 118 µM) | 250 (≈ 472 µM) |
| CCOC(=O)C1=C(N)N(c2ccc(O)cc2)C2=C(C(=O)CCC2)C1c1c(C)nn(-c2ccccc2)c1-n1ccnc1 (configuration not stated) | 37 | 500 (≈ 908 µM) | 200 (≈ 363 µM) | 41 | 62.5 (≈ 114 µM) | 0.067 (≈ 0.122 µM) | 200 (≈ 363 µM) | 500 (≈ 908 µM) | 250 (≈ 454 µM) | 200 (≈ 363 µM) | 200 (≈ 363 µM) |
